Measurements taken from ChEMBL document CHEMBL2321783, “Structure-activity relationships of peptides incorporating a bioactive reverse-turn heterocycle at the melanocortin receptors: identification of a 5800-fold mouse melanocortin-3 receptor (mMC3R) selective antagonist/partial agonist versus the mouse melanocortin-4 receptor (mMC4R)” (J Med Chem, 2013).

Key:
Format in all cases: functional, cell-based
Melanocortin receptor 3 = Melanocortin receptor 3 (Mus musculus, UniProt P33033); assay: Agonist activity at mouse MC3 receptor expressed in HEK293 cells after 6 hrs by cAMP-based beta-galactosidase reporter gene assay
Procedure, shortened: (§1)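 HEK-293 cells stably expressing the mouse receptor, kept in DMEM with 10% fetal calf serum, transfected with CRE/β-galactosidase reporter. Efficacy is relative to NDP-MSH on the same plate. EC50 is the mean of duplicate wells from three or more independent experiments, fitted by nonlinear least squares.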

Melanocortin receptor 4 = Melanocortin receptor 4 (Mus musculus, UniProt P56450); assay: Agonist activity at mouse MC4 receptor expressed in HEK293 cells after 6 hrs by cAMP-based beta-galactosidase reporter gene assay; conditions: hek293; procedure, shortened: as §1
Melanocortin receptor 5 = Melanocortin receptor 5 (Mus musculus, UniProt P41149); assay: Agonist activity at mouse MC5 receptor expressed in HEK293 cells after 6 hrs by cAMP-based beta-galactosidase reporter gene assay; conditions: hek293; procedure, shortened: as §1
[1] = biological target: Melanocyte-stimulating hormone receptor (Mus musculus, UniProt Q01727); assay: Agonist activity at mouse MC1 receptor expressed in HEK293 cells after 6 hrs by cAMP-based beta-galactosidase reporter gene assay; conditions: hek293; procedure, shortened: as §1
Melanocyte-stimulating hormone receptor, sequence (Q01727 whole entry): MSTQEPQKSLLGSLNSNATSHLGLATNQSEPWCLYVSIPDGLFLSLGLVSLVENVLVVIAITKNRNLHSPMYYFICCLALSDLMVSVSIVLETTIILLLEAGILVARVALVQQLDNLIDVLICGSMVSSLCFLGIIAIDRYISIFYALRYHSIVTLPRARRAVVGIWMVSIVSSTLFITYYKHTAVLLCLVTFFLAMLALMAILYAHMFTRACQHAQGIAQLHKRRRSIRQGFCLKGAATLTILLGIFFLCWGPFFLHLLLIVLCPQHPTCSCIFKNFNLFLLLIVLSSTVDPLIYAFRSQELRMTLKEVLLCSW

Melanocortin receptor 3, sequence (P33033 whole entry): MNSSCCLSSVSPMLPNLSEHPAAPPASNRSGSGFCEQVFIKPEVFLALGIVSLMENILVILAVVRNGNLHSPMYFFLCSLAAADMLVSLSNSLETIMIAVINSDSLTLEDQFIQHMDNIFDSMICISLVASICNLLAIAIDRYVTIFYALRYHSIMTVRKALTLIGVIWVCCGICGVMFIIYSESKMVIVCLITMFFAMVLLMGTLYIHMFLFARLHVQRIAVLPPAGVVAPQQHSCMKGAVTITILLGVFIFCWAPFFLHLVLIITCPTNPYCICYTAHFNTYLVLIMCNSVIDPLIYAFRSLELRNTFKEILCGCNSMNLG
Melanocortin receptor 5, sequence (P41149 whole entry): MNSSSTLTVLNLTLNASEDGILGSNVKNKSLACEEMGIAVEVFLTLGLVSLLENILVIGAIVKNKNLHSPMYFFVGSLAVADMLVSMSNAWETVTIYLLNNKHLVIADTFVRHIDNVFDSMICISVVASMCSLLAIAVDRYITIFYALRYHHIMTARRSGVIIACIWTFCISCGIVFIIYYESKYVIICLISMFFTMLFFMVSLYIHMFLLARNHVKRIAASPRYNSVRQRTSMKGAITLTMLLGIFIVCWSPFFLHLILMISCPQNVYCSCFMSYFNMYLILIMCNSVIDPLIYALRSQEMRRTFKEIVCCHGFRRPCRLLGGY
Melanocortin receptor 4, sequence (P56450 whole entry): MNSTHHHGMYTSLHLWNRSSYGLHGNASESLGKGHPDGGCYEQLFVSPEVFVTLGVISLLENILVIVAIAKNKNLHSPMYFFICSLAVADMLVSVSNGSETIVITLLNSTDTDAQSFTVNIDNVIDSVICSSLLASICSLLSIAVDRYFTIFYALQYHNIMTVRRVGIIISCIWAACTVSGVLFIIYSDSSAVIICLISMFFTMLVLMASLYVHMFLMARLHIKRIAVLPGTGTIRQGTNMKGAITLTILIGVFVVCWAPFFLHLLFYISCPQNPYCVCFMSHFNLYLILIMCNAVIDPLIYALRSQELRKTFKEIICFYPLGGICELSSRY

Row | SMILES | EC50 (Melanocortin receptor 3) | EC50 (Melanocortin receptor 4) | EC50 (Melanocortin receptor 5) | EC50 [1]
1 | C[C@@H]1NC(=O)[C@H](CC(N)=O)NC(=O)[C@H](Cc2c[nH]c3ccccc23)N2C[C@H](CCCNC(=N)N)NC(=O)[C@@H](CSCC2=O)NC(=O)[C@@H](Cc2cccc3ccccc23)NC(=O)[C@H](Cc2cnc[nH]2)NC(=O)[C@@H](NC(=O)[C@@H](N)Cc2ccc(O)cc2)CSSC[C@@H](C(=O)N[C@@H](Cc2ccc(O)cc2)C(N)=O)NC(=O)[C@H](Cc2ccccc2)NC1=O | 190 nM |  |  | 
2 | C[C@@H]1NC(=O)[C@H](CC(N)=O)NC(=O)[C@H](Cc2c[nH]c3ccccc23)N2C[C@H](C)NC(=O)[C@H](CSCC2=O)NC(=O)[C@@H](Cc2ccccc2)NC(=O)[C@H](Cc2c[nH]cn2)NC(=O)[C@@H](NC(=O)[C@@H](N)Cc2ccc(O)cc2)CSSC[C@@H](C(=O)N[C@@H](Cc2ccc(O)cc2)C(N)=O)NC(=O)[C@H](Cc2ccccc2)NC1=O |  | 1300 nM | 850 nM | 19 nM
3 | C[C@@H]1NC(=O)[C@H](CC(N)=O)NC(=O)[C@H](Cc2c[nH]c3ccccc23)N2C[C@H](CCCNC(=N)N)NC(=O)[C@H](CSCC2=O)NC(=O)[C@@H](Cc2ccc(I)cc2)NC(=O)[C@H](Cc2c[nH]cn2)NC(=O)[C@@H](NC(=O)[C@@H](N)Cc2ccc(O)cc2)CSSC[C@@H](C(=O)N[C@@H](Cc2ccc(O)cc2)C(N)=O)NC(=O)[C@H](Cc2ccccc2)NC1=O |  | 20 nM | 9.8 nM | 0.5 nM
4 | C[C@@H]1NC(=O)[C@@H](NC(=O)[C@@H](N)Cc2ccc(O)cc2)CSSC[C@@H](C(=O)N[C@@H](Cc2ccc(O)cc2)C(N)=O)NC(=O)[C@H](Cc2ccccc2)NC(=O)[C@H](C)NC(=O)[C@H](CC(N)=O)NC(=O)[C@H](Cc2c[nH]c3ccccc23)N2C[C@H](CCCNC(=N)N)NC(=O)[C@@H](CSCC2=O)NC(=O)[C@@H](Cc2ccccc2)NC1=O | 4020 nM |  |  | 
5 | C[C@@H]1NC(=O)[C@H](CC(N)=O)NC(=O)[C@H](Cc2c[nH]c3ccccc23)N2C[C@H](CCCNC(=N)N)NC(=O)[C@H](CSCC2=O)NC(=O)[C@@H](Cc2cccc3ccccc23)NC(=O)[C@H](Cc2c[nH]cn2)NC(=O)[C@@H](NC(=O)[C@@H](N)Cc2ccc(O)cc2)CSSC[C@@H](C(=O)N[C@@H](Cc2ccc(O)cc2)C(N)=O)NC(=O)[C@H](Cc2ccccc2)NC1=O |  | 130 nM | 205 nM | 7.4 nM
6 | C[C@@H]1NC(=O)[C@H](CC(N)=O)NC(=O)[C@H](C)N2C[C@H](CCCNC(=N)N)NC(=O)[C@@H](CSCC2=O)NC(=O)[C@@H](Cc2ccccc2)NC(=O)[C@H](Cc2cnc[nH]2)NC(=O)[C@@H](NC(=O)[C@@H](N)Cc2ccc(O)cc2)CSSC[C@@H](C(=O)N[C@@H](Cc2ccc(O)cc2)C(N)=O)NC(=O)[C@H](Cc2ccccc2)NC1=O | 2230 nM |  |  | 
7 | C[C@@H]1NC(=O)[C@H](CC(N)=O)NC(=O)[C@@H](Cc2ccc3ccccc3c2)N2C[C@H](CCCNC(=N)N)NC(=O)[C@H](CSCC2=O)NC(=O)[C@@H](Cc2ccccc2)NC(=O)[C@H](Cc2c[nH]cn2)NC(=O)[C@@H](NC(=O)[C@@H](N)Cc2ccc(O)cc2)CSSC[C@@H](C(=O)N[C@@H](Cc2ccc(O)cc2)C(N)=O)NC(=O)[C@H](Cc2ccccc2)NC1=O |  | 50 nM | 29 nM | 14 nM
8 | C[C@@H]1NC(=O)[C@H](CC(N)=O)NC(=O)[C@H](Cc2c[nH]c3ccccc23)N2C[C@H](C)NC(=O)[C@@H](CSCC2=O)NC(=O)[C@@H](Cc2ccccc2)NC(=O)[C@H](Cc2cnc[nH]2)NC(=O)[C@@H](NC(=O)[C@@H](N)Cc2ccc(O)cc2)CSSC[C@@H](C(=O)N[C@@H](Cc2ccc(O)cc2)C(N)=O)NC(=O)[C@H](Cc2ccccc2)NC1=O | 8070 nM |  |  | 
9 | C[C@@H]1NC(=O)[C@H](CC(N)=O)NC(=O)[C@@H](Cc2ccc3ccccc3c2)N2C[C@H](CCCNC(=N)N)NC(=O)[C@@H](CSCC2=O)NC(=O)[C@@H](Cc2ccccc2)NC(=O)[C@H](Cc2cnc[nH]2)NC(=O)[C@@H](NC(=O)[C@@H](N)Cc2ccc(O)cc2)CSSC[C@@H](C(=O)N[C@@H](Cc2ccc(O)cc2)C(N)=O)NC(=O)[C@H](Cc2ccccc2)NC1=O | 180 nM |  |  | 
10 | C[C@@H]1NC(=O)[C@H](CC(N)=O)NC(=O)[C@H](Cc2c[nH]c3ccccc23)N2C[C@H](CCCNC(=N)N)NC(=O)[C@H](CSCC2=O)NC(=O)[C@@H](Cc2ccc3ccccc3c2)NC(=O)[C@H](Cc2c[nH]cn2)NC(=O)[C@@H](NC(=O)[C@@H](N)Cc2ccc(O)cc2)CSSC[C@@H](C(=O)N[C@@H](Cc2ccc(O)cc2)C(N)=O)NC(=O)[C@H](Cc2ccccc2)NC1=O |  | 190 nM | 46 nM | 8.7 nM
11 | C[C@@H]1NC(=O)[C@H](CC(N)=O)NC(=O)[C@H](Cc2c[nH]c3ccccc23)N2C[C@H](CCCN=C(N)N)NC(=O)[C@H](CSCC2=O)NC(=O)[C@@H](Cc2ccccc2)NC(=O)[C@H](Cc2cnc[nH]2)NC(=O)[C@@H](NC(=O)[C@@H](N)Cc2ccc(O)cc2)CSSC[C@@H](C(=O)N[C@@H](Cc2ccc(O)cc2)C(N)=O)NC(=O)[C@H](Cc2ccccc2)NC1=O |  | 190 nM | 46 nM | 2.4 nM
12 | C[C@@H]1NC(=O)[C@H](CC(N)=O)NC(=O)[C@H](Cc2c[nH]c3ccccc23)N2C[C@H](CCCNC(=N)N)NC(=O)[C@H](CSCC2=O)NC(=O)[C@@H](Cc2ccccc2)NC(=O)[C@@H]2CCCN2C(=O)[C@@H](NC(=O)[C@@H](N)Cc2ccc(O)cc2)CSSC[C@@H](C(=O)N[C@@H](Cc2ccc(O)cc2)C(N)=O)NC(=O)[C@H](Cc2ccccc2)NC1=O |  | 240 nM | 270 nM | 32 nM
13 | C[C@@H]1NC(=O)[C@H](CC(N)=O)NC(=O)[C@H](Cc2c[nH]c3ccccc23)N2C[C@H](CCCCNC(=N)N)NC(=O)[C@H](CSCC2=O)NC(=O)[C@@H](Cc2ccccc2)NC(=O)[C@H](Cc2c[nH]cn2)NC(=O)[C@@H](NC(=O)[C@@H](N)Cc2ccc(O)cc2)CSSC[C@@H](C(=O)N[C@@H](Cc2ccc(O)cc2)C(N)=O)NC(=O)[C@H](Cc2ccccc2)NC1=O |  | 965 nM | 350 nM | 15 nM
14 | C[C@@H]1NC(=O)[C@H](CC(N)=O)NC(=O)[C@H](Cc2c[nH]c3ccccc23)N2C[C@H](CCCCN)NC(=O)[C@H](CSCC2=O)NC(=O)[C@@H](Cc2ccccc2)NC(=O)[C@H](Cc2c[nH]cn2)NC(=O)[C@@H](NC(=O)[C@@H](N)Cc2ccc(O)cc2)CSSC[C@@H](C(=O)N[C@@H](Cc2ccc(O)cc2)C(N)=O)NC(=O)[C@H](Cc2ccccc2)NC1=O |  | 420 nM | 460 nM | 30 nM
15 | C[C@@H]1NC(=O)[C@H](CC(N)=O)NC(=O)[C@H](Cc2ccc3ccccc3c2)N2C[C@H](CCCNC(=N)N)NC(=O)[C@H](CSCC2=O)NC(=O)[C@@H](Cc2ccccc2)NC(=O)[C@H](Cc2c[nH]cn2)NC(=O)[C@@H](NC(=O)[C@@H](N)Cc2ccc(O)cc2)CSSC[C@@H](C(=O)N[C@@H](Cc2ccc(O)cc2)C(N)=O)NC(=O)[C@H](Cc2ccccc2)NC1=O |  | 220 nM | 52 nM | 6.2 nM
16 | C[C@@H]1NC(=O)[C@H](CC(N)=O)NC(=O)[C@H](Cc2ccc(-c3ccccc3)cc2)N2C[C@H](CCCNC(=N)N)NC(=O)[C@H](CSCC2=O)NC(=O)[C@@H](Cc2ccccc2)NC(=O)[C@H](Cc2c[nH]cn2)NC(=O)[C@@H](NC(=O)[C@@H](N)Cc2ccc(O)cc2)CSSC[C@@H](C(=O)N[C@@H](Cc2ccc(O)cc2)C(N)=O)NC(=O)[C@H](Cc2ccccc2)NC1=O |  | 980 nM | 830 nM | 20 nM
17 | C[C@@H]1NC(=O)[C@H](CC(N)=O)NC(=O)[C@H](C)N2C[C@H](CCCNC(=N)N)NC(=O)[C@H](CSCC2=O)NC(=O)[C@@H](Cc2ccccc2)NC(=O)[C@H](Cc2c[nH]cn2)NC(=O)[C@@H](NC(=O)[C@@H](N)Cc2ccc(O)cc2)CSSC[C@@H](C(=O)N[C@@H](Cc2ccc(O)cc2)C(N)=O)NC(=O)[C@H](Cc2ccccc2)NC1=O |  | 210 nM | 125 nM | 80 nM
18 | C[C@@H]1NC(=O)[C@H](CC(N)=O)NC(=O)[C@H](Cc2c[nH]c3ccccc23)N2C[C@H](CCCNC(=N)N)NC(=O)[C@H](CSCC2=O)NC(=O)[C@@H](Cc2ccccc2)NC(=O)[C@H](Cc2ccccc2)NC(=O)[C@@H](NC(=O)[C@@H](N)Cc2ccc(O)cc2)CSSC[C@@H](C(=O)N[C@@H](Cc2ccc(O)cc2)C(N)=O)NC(=O)[C@H](Cc2ccccc2)NC1=O |  | 290 nM | 415 nM | 1.94 nM
19 | C[C@@H]1NC(=O)[C@H](CC(N)=O)NC(=O)[C@H](Cc2c[nH]c3ccccc23)N2C[C@H](CCCNC(=N)N)NC(=O)[C@H](CSCC2=O)NC(=O)[C@@H](Cc2ccc(-c3ccccc3)cc2)NC(=O)[C@H](Cc2c[nH]cn2)NC(=O)[C@@H](NC(=O)[C@@H](N)Cc2ccc(O)cc2)CSSC[C@@H](C(=O)N[C@@H](Cc2ccc(O)cc2)C(N)=O)NC(=O)[C@H](Cc2ccccc2)NC1=O |  | 760 nM | 87 nM | 1.1 nM
20 | C[C@@H]1NC(=O)[C@@H](NC(=O)[C@@H](N)Cc2ccc(O)cc2)CSSC[C@@H](C(=O)N[C@@H](Cc2ccc(O)cc2)C(N)=O)NC(=O)[C@H](Cc2ccccc2)NC(=O)[C@H](C)NC(=O)[C@H](CC(N)=O)NC(=O)[C@H](Cc2c[nH]c3ccccc23)N2C[C@H](CCCNC(=N)N)NC(=O)[C@H](CSCC2=O)NC(=O)[C@@H](Cc2ccccc2)NC1=O |  | 705 nM | 690 nM | 52 nM
21 | C[C@@H]1NC(=O)[C@H](CC(N)=O)NC(=O)[C@H](Cc2c[nH]c3ccccc23)N2C[C@H](CCCNC(=N)N)NC(=O)[C@H](CSCC2=O)NC(=O)[C@@H]2CCCN2C(=O)[C@H](Cc2c[nH]cn2)NC(=O)[C@@H](NC(=O)[C@@H](N)Cc2ccc(O)cc2)CSSC[C@@H](C(=O)N[C@@H](Cc2ccc(O)cc2)C(N)=O)NC(=O)[C@H](Cc2ccccc2)NC1=O |  | 5400 nM | 1100 nM | 5000 nM
